MC4R antagonist: human MC4R antagonism in cAMP assay; P32245; MC4R-expressing cells, MTII-stimulated cAMP, LANCE TR-FRET; inhibition, % at 6.5 µM; 360,000 compounds, 0.48% hits; AID 540295;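 active = inhibition above its plate's cutoff, the mean of tested wells on that plate plus 3 SD, cut at about 29% in these data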
Target sequence (P32245 whole entry, looked up): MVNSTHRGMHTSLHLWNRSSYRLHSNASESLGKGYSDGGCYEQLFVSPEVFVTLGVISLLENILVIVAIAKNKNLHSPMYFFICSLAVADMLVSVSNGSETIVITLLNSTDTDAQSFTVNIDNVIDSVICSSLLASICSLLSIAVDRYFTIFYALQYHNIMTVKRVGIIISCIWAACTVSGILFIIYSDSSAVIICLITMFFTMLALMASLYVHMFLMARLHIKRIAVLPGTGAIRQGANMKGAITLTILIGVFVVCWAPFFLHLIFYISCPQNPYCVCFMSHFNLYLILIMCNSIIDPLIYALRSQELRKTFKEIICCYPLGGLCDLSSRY
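material = U2OS cells stably expressing human melanocortin 4 receptor (MC4R) | also added = Melanotan II challenge | dosing = single nominal compound dose of 6.5 µM | detection = TR-FRET with Eu-cAMP and labeled anti-cAMP, 671 nm | replication = singlicate | timing = compound 30 min, challenge 1 h, detection 1 h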
NALP1 yeast inh: blocks the NALP1 inflammasome reconstituted in yeast; S. cerevisiae NALP1/ASC/caspase-1 growth, X-gal OD620, 72 h; inhibition, % at 10 µM; 280,000 compounds, 0.61% hits; in the data active = inhibition mostly above about 24%, no sharp cut-off; inactive = mostly below about 32%
A1 inh: inhibitors of the anti-apoptotic protein A1, read as caspase activation; caspase activation, % (concentration not given with the values); 330,000 compounds, 0.066% hits; MEF A1-2A-BIM cells, Caspase-Glo 3/7 luminescence, 3 h; percent of clofoctol response, vehicle zero;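 active = over half of replicate activation scores above 10%, or exactly half above 10 with the replicate mean above 10; inconclusive = replicate mean below 10 yet half the replicates above 10; inactive = over half of replicates below 10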
Tb MetRS inh: Trypanosoma brucei MetRS inhibition | purified T. brucei MetRS, ATP depletion, Kinase-Glo luminescence | 360,000 compounds, 0.4% hits | inhibition, % at 11.9 µM;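 active = inhibition above a per-plate cutoff of the control wells' mean inhibition plus 3 SD, cut at about 5.5% in these data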
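Test system – parasite MetRS enzyme · Reagent – substrates ATP, L-methionine and bulk Escherichia coli tRNA · Doses – 11.9 µM compound single dose, 0.9% DMSO · Times – 15 min enzyme-compound preincubation, 2 h reaction, 10 min detection, 25 °C · Signal – Kinase-Glo luminescence, ATP depletion format · Controls – DMSO-only wells as low control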
MC4R ag barr: agonists of human melanocortin 4 receptor (MC4R) beta-arrestin. 360,000 compounds, 0.98% hits. P32245. activation, % at 8.9 µM. U2OS MC4R beta-arrestin complementation, luminescence; percent of melanotan II response, DMSO zero;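 active = activation above a per-plate cutoff, the mean activation of sample wells on that plate plus 3 SD, cut at about 8% in these data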
NLRP3 yeast inh: inhibitors of NALP3 inflammasome in yeast; AID 2825; 330,000 compounds, 0.39% hits; inhibition, % at 10 µM; Yeast reconstituted NLRP3/ASC/caspase-1, beta-gal luminescence, 24 h;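 active = inhibition of 50% or more; inactive = inhibition below 50%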
A number is an active result; n = inactive; u = inconclusive; x = no result given. Compounds with a hit are over-represented: about 2.5% of the library has one in this group of screens.

SMILES	MC4R antagonist	NALP1 yeast inh	A1 inh	Tb MetRS inh	MC4R ag barr	NLRP3 yeast inh
CCC1(c2ccc(F)cc2)NC(=O)N(CC(=O)N2CCc3ccccc32)C1=O (centres undefined)	n	x	n	n	n	n
CCN(C(=O)C(C)Sc1ccc(S(=O)(=O)N2CCOCC2)cn1)c1ccccc1 (centres undefined)	n	x	n	n	n	n
COc1ccc(-c2cc(C(F)F)n3ncc(C(=O)Nc4cc(C)on4)c3n2)cc1	n	43	n	n	n	n
CCCc1cc(=O)[nH]c(SCCc2ccccc2)n1	n	n	n	n	n	n
Cc1cccc(NC(=O)CSCC(=O)Nc2cc(Cl)ccc2N2CCOCC2)c1	n	x	n	n	n	n
CCc1cc2c(=O)c(-c3cnn(-c4ccccc4)c3)c(C)oc2cc1OCC(=O)Nc1cccc(C)c1	n	x	7.9	n	n	n
CN(c1ccc(OCC(=O)NC2CCC(O)CC2)cc1)S(=O)(=O)c1ccc(Cl)cc1 (centres undefined)	n	x	14.7	n	n	n
CCCN=C1N(C)C[C@@H]2[C@@H]3C(=O)N(Cc4ccccc4)C(=O)[C@@H]3[C@](Cc3ccccc3)(C(=O)OC)N12	n	x	x	n	n	x
COc1ccc(OC)c(C2=NOC(C(=O)Nc3cc(C)on3)C2)c1 (centres undefined)	n	34	n	n	n	n
CC(C)N(C(=O)[C@H]1C[C@H](CC(=O)NCCC2=CCCCC2)C(=O)N2CCc3c([nH]c4cc(-c5ccco5)ccc34)[C@]12C)C(C)C	n	x	x	n	n	x
Cc1cccc(/N=C/c2c(O)c3ccccc3oc2=O)n1	n	27	n	n	n	n
CN(Cc1cccs1)C(=O)CCc1c[nH]c2ccccc12	n	n	n	n	n	n
COc1ccc2cc(C(C)C(=O)O)ccc2c1 (centres undefined)	n	x	n	n	n	n
O=C(NC(=S)Nc1ccc(S(=O)(=O)N2CCCC2)cc1)c1cccs1	n	n	n	n	n	n
CCc1ccc(S(=O)(=O)/N=C2\C=CC(=O)c3ccccc32)cc1	x	n	n	x	x	n
CCOC(=O)Cc1ccc(Nc2nc(NCc3ccccc3)nc3ccsc23)cc1	n	x	x	n	8.5	x
Cc1cc(S(=O)(=O)Nc2c(NC3CCCCC3)c3ccccc3oc2=O)ccc1F	n	n	n	n	8.4	n
Cc1ccc(CN2CCN(Cc3cnc(N4CCOCC4)s3)CC2CCO)o1 (centres undefined)	n	26	n	n	n	n
CCn1c(SCC(=O)Nc2cc(C)on2)nc2sc3c(c2c1=O)CCCC3	n	n	n	n	17	n
Cn1cccc1C(=O)NC(=O)COC(=O)CCNS(=O)(=O)c1ccc(Cl)cc1	n	x	n	n	n	n
c1ccc(N2[C@@H]3c4ccccc4C[C@H]2c2ccccc23)cc1	x	x	x	n	x	x
COc1ccccc1N(CC(=O)NC1CCCC1)S(=O)(=O)c1cccc(C(F)(F)F)c1	n	x	x	n	n	n
COC(=O)c1ccc(OCC(=O)Nc2ccsc2C(=O)OC)cc1	n	n	n	n	n	n
COc1ccc(NC(=S)N2CCN(c3ccc4c(c3)C3CCN(C(=O)OCc5ccccc5)C4C3)CC2)c(OC)c1 (centres undefined)	x	x	x	n	x	x
CN1CCN(C(=O)C2=C[C@@H](C3CCCCC3)C[C@@H](OCc3ccc(CO)cc3)O2)CC1	n	24	n	n	n	n
SMILES	MC4R antagonist	NALP1 yeast inh	A1 inh	Tb MetRS inh	MC4R ag barr	NLRP3 yeast inh
CCOC(=O)C1=C(C)NC(C)=C(C(=O)OC)C1c1cccc(Cl)c1Cl (centres undefined)	n	n	n	n	n	n
COCCNc1nc2c(c(=O)n(Cc3cccc(Br)c3)c(=O)n2C)n1C	n	n	n	n	n	n
CSc1nc2nc(-c3ccccc3)cc(C(F)(F)F)n2n1	n	27.1	n	n	n	n
O=C(NCc1ccc2c(c1)OCO2)c1c(-c2ccccc2)sc2ccccc12	n	x	n	n	21.0	n
CCN1C(=O)/C(=C\c2ccc(F)cc2)N=C1SCC(=O)NCc1ccco1	n	n	n	n	8.6	n
CC(N)c1csc(Nc2nccc(C(F)(F)F)n2)n1 (centres undefined)	n	x	x	n	n	x
Cc1ccc(C)c(NC(=S)N2CCN(c3cccc(C(F)(F)F)c3)CC2)c1	n	n	n	n	9.1	n
Cc1cc(OCC(=O)OCC(=O)N(C)c2c(N)n(Cc3ccccc3)c(=O)[nH]c2=O)ccc1Cl	n	x	n	n	n	n

High-throughput results deposited in PubChem BioAssay by several laboratories.
